From the RNAGym collection of RNA variant scans (doi:10.1126/science.aae0568)
Variants at the floor of the assay were thinned out.

B1: tRNA (parent)
chain: GUUCCGUUGGCGUAAUGGUAACGCGUCUCCCUCCUAAGGAGAAGACUGCGGGUUCGAGUCCCGUACGGAACG

Variants of: B1
Assay: yeast fitness relative to wild type (ratio to wild type); higher = fitter; tRNA-Arg(CCU), competitive growth, 37 C, YPD
Procedure, shortened: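 Gene amplicons from the start population and from each of six end populations were read by 100-nucleotide paired-end sequencing. Those end populations came from pooled Saccharomyces cerevisiae strains carrying tRNA-Arg(CCU) gene variants at the native locus, competed in YPD at 37°C for 24 hours. Fitness relative to wild type was worked out from changes in genotype frequencies. Genotypes needed ≥ 100 starting reads, and estimates < 0.5 were set to 0.5.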

Compared with C4G A21U U54G, C4G G25C is higher in yeast fitness: 0.607 for the first, 0.982 for the second.

C4G A21C C22A C27G C34U G56A G67C and C4G A43C C62A cannot be ordered by yeast fitness: at most 0.5 for the first, at most 0.5 for the second.

C4G C30G G50U and C4G C11U A14U G23A C62A cannot be ordered by yeast fitness: at most 0.5 for the first, at most 0.5 for the second.

C4G G17A G41C G58A and C4G G25A G51A cannot be ordered by yeast fitness: at most 0.5 for the first, at most 0.5 for the second.

Going from C4G G12C U35A C49G C66U to C4G G18A C66U, the yeast fitness falls from 0.658 to 0.524.

C4G C34U C49A U54C A69U and C4G C31A A42C cannot be ordered by yeast fitness: at most 0.5 for the first, at most 0.5 for the second.

Compared with C4G C24U A42C C46A U54A, C4G C30G G38A A42U is lower in yeast fitness: 0.623 for the first, at most 0.5 for the second.

C4G C34G U59A and C4G C5A C27A C61A cannot be ordered by yeast fitness: at most 0.5 for the first, at most 0.5 for the second.

Compared with C4G C31U, C4G A40G C55U is lower in yeast fitness: 1.12 for the first, at most 0.5 for the second.

First: C4G G9A
Second: C4G A37G A43G A69U
The yeast fitness of the first is higher: 0.916 for the first, at most 0.5 for the second.

Compared with C4G G38A, C4G G38C is higher in yeast fitness: 0.692 for the first, 0.763 for the second.

Compared with C4G G10C C31U U53A, C4G G17A C34A A43G is higher in yeast fitness: at most 0.5 for the first, 0.633 for the second.

C4G C5U U8A G12A G48A and C4G G18A A21G G25A G51C cannot be ordered by yeast fitness: at most 0.5 for the first, at most 0.5 for the second.

C4G G6A C11U C61U and C4G C11U A14U C30G A69U cannot be ordered by yeast fitness: at most 0.5 for the first, at most 0.5 for the second.

First: C4G C5G C11A G38A
Second: C4G A36G
The yeast fitness of the first is lower: at most 0.5 for the first, 0.939 for the second.

Going from C4G G38A G67A to C4G A40U C66G, the yeast fitness rises from at most 0.5 to 0.624.

Compared with C4G C11U C33A U59C, C4G C11A G17A A20G C27U A43U C49G C60U G68A is lower in yeast fitness: 0.707 for the first, at most 0.5 for the second.

Compared with C4G C30A A42U C55U C66A, C4G C27U G58C is higher in yeast fitness: at most 0.5 for the first, 0.71 for the second.

C4G C22G C24U G41A and C4G A21G A45U C49U cannot be ordered by yeast fitness: at most 0.5 for the first, at most 0.5 for the second.

Compared with C4G C11G U19C G23C U28G C61G, C4G C24G is higher in yeast fitness: at most 0.5 for the first, 0.617 for the second.

C4G G12A C24U A70C and C4G C30A A45U C55U cannot be ordered by yeast fitness: at most 0.5 for the first, at most 0.5 for the second.

Compared with C4G C61A C62U A65U A69C, C4G G17A C22A G38A is higher in yeast fitness: at most 0.5 for the first, 0.638 for the second.

First: C4G C11G G50A
Second: C4G A65U G68U
The yeast fitness of the first is lower: at most 0.5 for the first, 1.11 for the second.

Going from C4G C29U A43G U53G G63A to C4G C24U C33G A65U C66U A69C, the yeast fitness rises from at most 0.5 to 0.584.

Going from C4G G10C C27G A37G G39A to C4G C22U C27U, the yeast fitness rises from at most 0.5 to 0.657.

C4G G6C U8G G17A U32C and C4G G12C C46U cannot be ordered by yeast fitness: at most 0.5 for the first, at most 0.5 for the second.

First: C4G C22U C30U C33U A45C
Second: C4G C49U U59C
The yeast fitness of the first is lower: at most 0.5 for the first, 0.576 for the second.

C4G C31A C61U and C4G G18C G68A cannot be ordered by yeast fitness: at most 0.5 for the first, at most 0.5 for the second.

C4G C11G C31G G48A C55A C62A and C4G G9A C22U C46G G56C cannot be ordered by yeast fitness: at most 0.5 for the first, at most 0.5 for the second.

First: C4G A20U G56C
Second: C4G C61A G67A
The yeast fitness of the first is lower: at most 0.5 for the first, 0.553 for the second.

First: C4G C31U G48C
Second: C4G A57C
The yeast fitness of the first is higher: 0.647 for the first, 0.57 for the second.

Going from C4G G12C to C4G A36G G38A A40U, the yeast fitness falls from 0.676 to at most 0.5.

Going from C4G G25C C46U G50A to C4G G18C C24G C29G, the yeast fitness falls from 0.636 to at most 0.5.

Compared with C4G C29G G58A, C4G G17A G58C C60U A69U is lower in yeast fitness: 0.53 for the first, at most 0.5 for the second.

Going from C4G G9A C27U C46G G48A C62G G68C to C4G G23C, the yeast fitness rises from at most 0.5 to 0.587.

C4G G17A G63A C66U and C4G G23C C61G cannot be ordered by yeast fitness: at most 0.5 for the first, at most 0.5 for the second.

First: C4G G12U A14C C49U
Second: C4G C5A
The yeast fitness of the first is lower: at most 0.5 for the first, 0.765 for the second.

First: C4G C29A C33G A45C
Second: C4G A43C C55A A57C
The yeast fitness of the first is higher: 0.588 for the first, at most 0.5 for the second.

C4G G12U A14C C49G A57U C61G and C4G C33U C55A cannot be ordered by yeast fitness: at most 0.5 for the first, at most 0.5 for the second.

C4G C30A C34U A37G and C4G C5U A37U cannot be ordered by yeast fitness: at most 0.5 for the first, at most 0.5 for the second.

C4G G17A A45C and C4G C11A C31U A40C cannot be ordered by yeast fitness: at most 0.5 for the first, at most 0.5 for the second.

Compared with C4G C5A U19A C24G C29G C66U, C4G C22A C27U G63C is higher in yeast fitness: at most 0.5 for the first, 0.735 for the second.
